IC50 and Activity data for 4 molecules are collected here from ChEMBL document CHEMBL4014306, “Pyrazolopyrimidines as Potent Stimulators for Transient Receptor Potential Canonical 3/6/7 Channels” (J Med Chem, 2017).

The target in assay [1] is T1, Short transient receptor potential channel 4 (Mus musculus, UniProt Q9QUQ5).
T1 sequence (Q9QUQ5 whole entry): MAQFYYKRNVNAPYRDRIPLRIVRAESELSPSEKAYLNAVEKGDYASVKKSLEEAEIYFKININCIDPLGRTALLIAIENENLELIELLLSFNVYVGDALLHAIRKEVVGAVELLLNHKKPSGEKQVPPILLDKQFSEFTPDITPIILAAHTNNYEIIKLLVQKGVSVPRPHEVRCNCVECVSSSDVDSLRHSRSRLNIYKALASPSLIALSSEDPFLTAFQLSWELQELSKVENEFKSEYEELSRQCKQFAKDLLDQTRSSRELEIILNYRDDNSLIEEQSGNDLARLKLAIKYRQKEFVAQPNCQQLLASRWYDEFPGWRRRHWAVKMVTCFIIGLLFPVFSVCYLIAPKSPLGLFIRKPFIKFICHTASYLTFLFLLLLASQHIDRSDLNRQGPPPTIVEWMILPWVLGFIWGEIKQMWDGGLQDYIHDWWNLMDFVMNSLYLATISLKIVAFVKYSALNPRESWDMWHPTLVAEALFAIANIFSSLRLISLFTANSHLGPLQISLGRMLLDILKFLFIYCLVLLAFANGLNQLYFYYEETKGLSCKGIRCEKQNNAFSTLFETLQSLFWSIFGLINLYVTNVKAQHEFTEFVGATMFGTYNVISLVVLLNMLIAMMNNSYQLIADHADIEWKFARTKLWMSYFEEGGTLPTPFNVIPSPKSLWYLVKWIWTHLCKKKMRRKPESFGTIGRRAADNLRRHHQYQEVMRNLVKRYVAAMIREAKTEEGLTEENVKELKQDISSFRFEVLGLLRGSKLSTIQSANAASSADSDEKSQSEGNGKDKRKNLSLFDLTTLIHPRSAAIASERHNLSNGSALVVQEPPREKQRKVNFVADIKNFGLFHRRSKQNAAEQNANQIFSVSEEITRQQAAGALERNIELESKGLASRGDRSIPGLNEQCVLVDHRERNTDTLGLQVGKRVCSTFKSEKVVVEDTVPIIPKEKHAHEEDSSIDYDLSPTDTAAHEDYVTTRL
Kind of assay: Antagonist activity at mouse TRPC4beta expressed in HEK293 cells co-expressing MOR decrease in DAMGO-evoked intracellular calcium level by Fluo-8-AM dye-based fluorescence assay. It is filed as cell-based. Put shortly:
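MOR/TRPC4β HEK293 cells loaded with Ca2+ dye. Compound given before 1 μM DAMGO. IC50 estimated from one experiment in triplicate.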
Background: A change in cytosolic calcium serves as a functional read-out for many receptors and channels.

Assay [2] concerns the target T2, Short transient receptor potential channel 5 (Homo sapiens) (UniProt Q9UL62).
T2 sequence (whole entry): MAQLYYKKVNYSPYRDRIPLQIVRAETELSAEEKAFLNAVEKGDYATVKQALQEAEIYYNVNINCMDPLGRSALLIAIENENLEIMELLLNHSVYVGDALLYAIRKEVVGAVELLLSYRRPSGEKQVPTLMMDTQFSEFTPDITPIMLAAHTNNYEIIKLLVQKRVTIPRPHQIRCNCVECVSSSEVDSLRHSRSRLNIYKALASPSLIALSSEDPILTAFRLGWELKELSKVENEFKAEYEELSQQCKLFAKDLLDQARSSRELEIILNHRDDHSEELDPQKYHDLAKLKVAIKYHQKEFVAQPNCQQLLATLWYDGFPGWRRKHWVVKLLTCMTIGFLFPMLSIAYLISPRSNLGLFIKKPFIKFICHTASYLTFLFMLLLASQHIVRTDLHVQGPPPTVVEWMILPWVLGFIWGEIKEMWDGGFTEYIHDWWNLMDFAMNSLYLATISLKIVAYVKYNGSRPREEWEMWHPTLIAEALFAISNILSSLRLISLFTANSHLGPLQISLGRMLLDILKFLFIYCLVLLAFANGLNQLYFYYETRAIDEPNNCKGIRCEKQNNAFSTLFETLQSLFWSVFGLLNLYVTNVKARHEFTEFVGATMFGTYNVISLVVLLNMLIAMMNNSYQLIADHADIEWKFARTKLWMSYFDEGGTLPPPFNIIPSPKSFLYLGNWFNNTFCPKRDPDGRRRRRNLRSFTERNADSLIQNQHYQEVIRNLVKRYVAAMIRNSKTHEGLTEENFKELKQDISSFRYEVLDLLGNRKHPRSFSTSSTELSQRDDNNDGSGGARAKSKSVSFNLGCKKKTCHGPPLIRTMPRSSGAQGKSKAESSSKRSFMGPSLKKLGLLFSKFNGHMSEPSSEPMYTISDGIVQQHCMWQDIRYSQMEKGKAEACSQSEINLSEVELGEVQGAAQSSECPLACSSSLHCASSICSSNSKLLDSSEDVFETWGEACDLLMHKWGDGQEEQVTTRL
Nature of the assay: Agonist activity at human TRPC5 expressed in HEK293 cells assessed as induction of membrane depolarization at 33 uM measured for 2.5 mins by FLIPR membrane potential dye-based fluorescence assay. In kind it is cell-based.

Each structure is given as a SMILES string. Activity calls are given as the source filed them. The calls are words filed in the database; no cut-off is given here.

On to `Cc1nn2c(O)cc(C3CCN(C(=O)OCc4ccccc4)CC3)nc2c1-c1ccc(Cl)cc1`, for which the IC50 result in assay [1] is recorded as “Not Active”. In addition, in assay [2], the result was inactive.
In the case of `Cc1nn2c(O)cc(C3CCN(C(=O)OCc4ccccc4)CC3)nc2c1-c1ccc(F)cc1`, the IC50 result in assay [1] is reported as “Not Active”. Moreover, the result in assay [2] was inactive.
Consider `CCOC(=O)N1CCC(c2cc(O)n3nc(C)c(-c4ccc(F)cc4)c3n2)CC1`, for which the IC50 result in assay [1] is given as “Not Active”. In assay [2], the result was inactive.
For `CCOC(=O)N1CCC(c2cc(O)n3nc(C)c(-c4ccc(C(F)(F)F)cc4)c3n2)CC1`, in that order: “Not Active” and “inactive”.
